In ChEMBL document CHEMBL2440065, “Identification of a novel benzoxazolone derivative as a selective, orally active 18 kDa translocator protein (TSPO) ligand” (J Med Chem, 2013):
Converted amounts (≈) assume the structure as drawn.

Experiments:
Mus musculus [1] = assay: Neurotoxicity in ddY mouse assessed as motor impairment at 3 to 30 mg/kg, po after 1 hr by horizontal rotarod test; format: toxicity, organism-based; parameters: dose 3-30 mg/kg, route oral; conditions: in vivo
Mus musculus [2] = assay: Neurotoxicity in ddY mouse assessed as reduction in locomotor activity at 3 to 30 mg/kg, po after 1 hr; format: toxicity, organism-based; parameters: dose 3-30 mg/kg, route oral; conditions: in vivo
Rattus norvegicus = assay: Neurotoxicity in Wistar rat assessed as memory impairment at 1 to 30 mg/kg, po after 1 hr by passive avoidance test; format: toxicity, organism-based; parameters: dose 1-30 mg/kg, route oral; conditions: in vivo
Mus musculus [3] = assay: Neurotoxicity in ddY mouse assessed as elongation of hexobarbital-induced sleep at 0.3 to 3 mg/kg, po after 1 hr; format: toxicity, organism-based; parameters: dose 0.3-3 mg/kg, route oral; conditions: in vivo
[4] = Metabolic stability in human liver S9 fraction assessed as compound remaining at 1 uM after 30 mins; format: ADME, subcellular; conditions: read-out: Stability
Translocator protein [5] = molecular target: Translocator protein (Homo sapiens, UniProt P30536); assay: Displacement of [3H]PK11195 from TSPO in human U-87 MG cells after 1 hr by liquid scintillation counting analysis; format: cell-based
Translocator protein (Homo sapiens, UniProt P30536), sequence (P30536 whole entry): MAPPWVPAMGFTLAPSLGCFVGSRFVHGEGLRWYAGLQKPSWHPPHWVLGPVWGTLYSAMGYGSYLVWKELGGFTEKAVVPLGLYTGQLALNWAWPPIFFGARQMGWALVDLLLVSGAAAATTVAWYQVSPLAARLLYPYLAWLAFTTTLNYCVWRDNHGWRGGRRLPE

Translocator protein [6] = molecular target: Translocator protein (Rattus norvegicus, UniProt P16257); assay: Displacement of [3H]PK11195 from Sprague-Dawley rat kidney TSPO after 1 hr by liquid scintillation counting analysis
Translocator protein (Rattus norvegicus, UniProt P16257), sequence (P16257 whole entry, looked up): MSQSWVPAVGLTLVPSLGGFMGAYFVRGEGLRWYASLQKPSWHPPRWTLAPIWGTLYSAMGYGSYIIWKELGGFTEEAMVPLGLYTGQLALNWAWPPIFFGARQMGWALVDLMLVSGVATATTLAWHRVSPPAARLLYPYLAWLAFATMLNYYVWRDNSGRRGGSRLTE

[7] = Solubility of the compound at pH 2.5 by HPLC analysis; format: physicochemical; conditions: buffer
Procedure, shortened: (§1)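 Compound (1 mg) shaken in 0.4 mL buffered solution at pH 7.4 or pH 2.5, then centrifuged; dissolved compound in the supernatant quantified by HPLC.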

[8] = Solubility of the compound at pH 7.4 by HPLC analysis; format: physicochemical; conditions: buffer; procedure, shortened: as §1
[9] = Displacement of [3H]batrachotoxin from rat brain sodium channel site 2; format: tissue-based
[10] = molecular target: Amine oxidase [flavin-containing] A (Homo sapiens, UniProt P21397); assay: Inhibition of human MAO-A at 10 uM
Amine oxidase [flavin-containing] A, sequence (P21397 whole entry): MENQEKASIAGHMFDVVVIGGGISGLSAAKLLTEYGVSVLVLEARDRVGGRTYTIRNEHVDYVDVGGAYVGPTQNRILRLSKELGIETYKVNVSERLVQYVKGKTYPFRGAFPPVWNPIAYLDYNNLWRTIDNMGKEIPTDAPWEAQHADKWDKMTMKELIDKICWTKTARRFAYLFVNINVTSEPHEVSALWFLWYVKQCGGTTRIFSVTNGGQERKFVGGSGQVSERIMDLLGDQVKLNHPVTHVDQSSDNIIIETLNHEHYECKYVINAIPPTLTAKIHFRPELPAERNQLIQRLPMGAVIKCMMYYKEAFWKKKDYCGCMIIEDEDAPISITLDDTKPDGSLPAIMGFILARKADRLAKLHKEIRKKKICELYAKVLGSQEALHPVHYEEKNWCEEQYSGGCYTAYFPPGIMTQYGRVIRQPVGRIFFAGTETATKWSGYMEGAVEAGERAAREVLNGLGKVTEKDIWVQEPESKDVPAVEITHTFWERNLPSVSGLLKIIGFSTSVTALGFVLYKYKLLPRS

[11] = Metabolic stability in rat liver S9 fraction assessed as compound remaining at 1 uM after 30 mins in presence of NADPH; format: ADME, subcellular; conditions: read-out: Stability

Compound | Activity (Mus musculus [1]) | Activity (Mus musculus [2]) | Activity (Rattus norvegicus) | Activity (Mus musculus [3]) | remaining at 0.5 h, 1 µM [4] [%] | Ki (Translocator protein [5]) [nM] | Ki (Translocator protein [6]) [nM] | solubility [7] [µg/mL] | solubility [8] [µg/mL] | IC50 [9] [nM] | inhibition (INH) [10] | remaining at 0.5 h, 1 µM [11] [%]
CN1C(=O)CN=C(c2ccccc2)c2cc(Cl)ccc21 [DIAZEPAM] | Toxic | Toxic | Toxic | Toxic |  |  |  |  |  |  |  | 
CN(C(=O)Cn1c(=O)oc2ccc(-c3cccnc3)cc21)c1ccc(C(F)(F)F)cc1 |  |  |  |  | 84 | 8 | 8.6 | 420 (≈ 983 µM) | 1 (≈ 2.34 µM) | > 10000 | Not Active | 38
